Consider 12 compounds from ChEMBL document CHEMBL1149291, “Discovery of N-(2-chloro-6-methyl- phenyl)-2-(6-(4-(2-hydroxyethyl)- piperazin-1-yl)-2-methylpyrimidin-4-ylamino)thiazole-5-carboxamide (BMS-354825), a dual Src/Abl kinase inhibitor with potent antitumor activity in preclinical assays” (J Med Chem, 2004).

For one data set, the system named is K562. The data set is described as follows: Antiproliferative activity against human K562 cells after 72 hrs. It is filed as functional, cell-based. The conditions noted are these: K562, 72 h.
A short description of data set [1]: AUC (0-4 hrs) in BALB/c mouse at 50 mg/kg, po after 4 hrs. Also on record: time < 4 hr, dose 50 mg/kg, route oral. The note with it: plasma. In kind it is ADME, organism-based. The method in brief:
(§1)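 Mouse 4 h oral exposure screen: oral dose of 50 mg/kg given as a solution in 1:1 propylene glycol:water. Plasma drug levels followed over 4 h, giving AUC(0-4h), peak concentration (Cmax) and the concentration at 4 h.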

The subject of a further data set is MDA-MB-231. The data set is described as follows: cells. The conditions noted are these: Homo sapiens, MDA-MB-231, 72 h.
The next data set relates to WiDr. The data set is described as follows: cells. The note with it: Homo sapiens, 72 h.
A further data set concerns PC-3. Kind of data set: cells. The conditions noted are these: Homo sapiens, PC-3, 72 h.
The nature of data set [2]: Plasma concentration in BALB/c mouse at 50 mg/kg, po after 4 hrs. In kind it is ADME, organism-based. On the set-up: dose 50 mg/kg, route oral. The procedure, abridged: as §1
A short description of data set [3]: Cmax in BALB/c mouse at 50 mg/kg, po after 4 hrs. In kind it is ADME, organism-based. On the set-up: dose 50 mg/kg, route oral. The note with it: in vivo. The method in brief: as §1
Data set [4] is described as follows: (§2) Protein binding in human serum at 10 uM. In kind it is ADME, cell-free. The conditions noted are these: read-out: PPB (converted). The method in brief: (§3)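 Binding to human serum proteins measured at a compound concentration of 10 μM.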
Another data set relates to Serum. The description is as §2. It is filed as ADME, cell-free. The note with it: 10 µM. The procedure, abridged: as §3
Data set [5] is described as follows: Cmax in Sprague-Dawley rat at 10 mg/kg, iv. In kind it is ADME, organism-based. On the set-up: dose 10 mg/kg, route intravenous. The conditions noted are these: in vivo. The procedure, abridged:
(§4)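 Sprague–Dawley rats each given 10 mg/kg of compound, either intravenously or orally, in separate arms. Pharmacokinetic parameters were reported for each route as means with a variability term in parentheses. These were Cmax, Tmax, AUCtot, t1/2, MRT, and, for the iv dose, Cl and Vss. Oral bioavailability (Fpo) was reported for the oral arm.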

In data set [6] the test system is Rattus norvegicus. Kind of data set: Oral bioavailability in Sprague-Dawley rat at 10 mg/kg, po. In kind it is ADME, organism-based. The conditions noted are these: in vivo. The procedure, abridged:
as §4

The nature of data set [7]: Mean residence time in Sprague-Dawley rat at 10 mg/kg, po. On the set-up: dose 10 mg/kg, route oral. The conditions noted are these: in vivo. It is filed as ADME, organism-based. The method in brief:
(§5)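 Sprague-Dawley rats dosed at 10 mg/kg, either iv or orally, with drug as a solution in citric acid buffer pH 4.6. Parameters derived from plasma levels: Cmax, Tmax, AUCtot, t1/2, MRT, clearance, Vss, and oral bioavailability.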

Data set [8] can be described thus: AUC (total) in Sprague-Dawley rat at 10 mg/kg, iv. Also on record: dose 10 mg/kg, route intravenous. It is filed as ADME, organism-based. The note with it: plasma. The procedure, abridged:
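Sprague–Dawley rats; single 10 mg/kg intravenous dose as a solution in citric acid buffer at pH 4.6. Total plasma AUC (μM·h) taken from the pharmacokinetic profile alongside Cmax, t1/2, MRT, clearance and Vss.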

The nature of data set [9]: AUC (total) in Sprague-Dawley rat at 10 mg/kg, po. In kind it is ADME, organism-based. Also on record: dose 10 mg/kg, route oral. The note with it: plasma. The procedure, abridged: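 Sprague–Dawley rats; single 10 mg/kg oral dose given as a solution. Total plasma AUC (μM·h) taken from the pharmacokinetic profile alongside Cmax, Tmax, t1/2 and MRT.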
For a further data set, the species on record is Mus musculus. The data set is described as follows: Toxicity in nude mouse. The conditions noted are these: in vivo. In kind it is organism-based. The procedure, abridged: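 K562 cells implanted subcutaneously in nude mice and staged to about 300 mg tumors. Oral dosing once daily at 5 or 50 mg/kg on a 5 day on/2 day off schedule for two cycles. Toxicity scored as animal deaths or lack of weight gain.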

Data set [10] in a line: Tmax in Sprague-Dawley rat at 10 mg/kg, po. It is filed as ADME, organism-based. On the set-up: dose 10 mg/kg, route oral. The note with it: in vivo. The method in brief:
as §5

Data set [11] concerns Rattus norvegicus. Kind of data set: Clearance in Sprague-Dawley rat at 10 mg/kg, iv. In kind it is ADME, organism-based. On the set-up: dose 10 mg/kg, route intravenous. The note with it: in vivo. The procedure, abridged:
as §5

Data set [12] can be described thus: Volume of distribution in Sprague-Dawley rat at 10 mg/kg, iv. Also on record: dose 10 mg/kg, route intravenous. The note with it: in vivo, read-out: Vss. In kind it is ADME, organism-based. The method in brief: as §5
Data set [13] in a line: Cmax in Sprague-Dawley rat at 10 mg/kg, po. It is filed as ADME, organism-based. Also on record: dose 10 mg/kg, route oral. The conditions noted are these: in vivo. The procedure, abridged:
as §4

The nature of data set [14]: Mean residence time in Sprague-Dawley rat at 10 mg/kg, iv. It is filed as ADME, organism-based. Also on record: dose 10 mg/kg, route intravenous. The conditions noted are these: in vivo. The method in brief:
as §5

For the compound `Cc1cccc(Cl)c1NC(=O)c1cnc(Nc2cc(NCCN3CCOCC3)ncn2)s1`, the IC50 is under 2 nM in the data set with K562, 170 nM in the data set on MDA-MB-231, 270 nM in the data set with WiDr and 82 nM in the data set with PC-3. In [1], this compound came in with an AUC(0-t) at 4 h of 17 µM·h. This compound came in with a concentration at 4 h in data set [2] of 1900 nM. The compound also returned a Cmax in data set [3] of 9600 nM.

Take `Cc1cccc(Cl)c1NC(=O)c1cnc(Nc2cc(N3CCOCC3)ncn2)s1`: the IC50 is under 3 nM in the data set with K562, 45 nM in the data set with MDA-MB-231, 270 nM in the data set on WiDr and 24 nM in the data set with PC-3. Moreover, the AUC(0-t) at 4 h in [1] is 1.7 µM·h. In [2], this compound had a concentration at 4 h of 220 nM. This compound also returned a Cmax in data set [3] of 960 nM.

Consider `Cc1nc(NCCCN2CCOCC2)cc(Nc2ncc(C(=O)Nc3c(C)cccc3Cl)s2)n1`, for which, in [4], the fraction unbound at 10 µM is 0.08. In addition, the IC50 was under 2 nM in the data set with K562, 23 nM with MDA-MB-231, 27 nM with WiDr and 14 nM in the data set with PC-3. The same compound gave an AUC(0-t) at 4 h in data set [1] of 11 µM·h. The concentration at 4 h in data set [2] came to 3100 nM. This compound registered a Cmax in data set [3] of 3100 nM.

For `Cc1nc(Nc2ncc(C(=O)Nc3c(C)cccc3Cl)s2)cc(N2CCC(CO)CC2)n1`, the IC50 in the data set with K562 is under 1 nM; in the data set with MDA-MB-231, 9 nM; with WiDr, 41 nM; in the data set with PC-3, 11 nM. Besides, in [1], the AUC(0-t) at 4 h was determined as 3.5 µM·h. The same compound showed a concentration at 4 h in [2] of 180 nM. Also, the peak level in data set [3] (Cmax) was 2500 nM.

With `Cc1nc(Nc2ncc(C(=O)Nc3c(C)cccc3Cl)s2)cc(N2CCOCC2)n1`, the IC50 in the data set with K562 is under 3 nM; in the data set with MDA-MB-231 it was 16 nM; in the data set with WiDr it was 27 nM; in the data set with PC-3, 3.6 nM. Moreover, the AUC(0-t) at 4 h in [1] came to 0.16 µM·h. The concentration at 4 h in [2] came out at 37 nM. In [3], the concentration peaked (Cmax) at 67 nM.

`Cc1nc(NCCN2CCOCC2)cc(Nc2ncc(C(=O)Nc3c(C)cccc3Cl)s2)n1`: the IC50 in the data set with K562 is under 1 nM; in the data set with MDA-MB-231 it was 47 nM; in the data set with WiDr it was 180 nM; in the data set on PC-3 it was 25 nM. In [1], this compound returned an AUC(0-t) at 4 h of 3.1 µM·h. For the same compound, the concentration at 4 h in data set [2] was 280 nM. This compound displayed a Cmax in [3] of 2200 nM.

Take `Cc1cccc(Cl)c1NC(=O)c1cnc(Nc2cccc(NCCCN3CCOCC3)n2)s1`: the half-inhibitory concentration (IC50) in the data set with K562 is under 2 nM; in the data set on MDA-MB-231, 34 nM; in the data set on WiDr, 32 nM; in the data set on PC-3, 10 nM. This compound yielded an AUC(0-t) at 4 h in data set [1] of 13 µM·h. The concentration at 4 h in data set [2] came out at 1100 nM. Moreover, the highest level in data set [3] (Cmax) was 8600 nM.

On to `Cc1cc(Nc2ncc(C(=O)Nc3c(C)cccc3Cl)s2)nc(C)n1`, for which the IC50 with K562 is 1.6 nM; in the data set with PC-3, 67 nM.

With `Cc1cccc(Cl)c1NC(=O)c1cnc(Nc2cccc(NCCO)n2)s1`, the fraction unbound at 10 µM in data set [4] is 0.08. Further, the IC50 is under 3 nM in the data set on K562, 3.1 nM with MDA-MB-231, 7.9 nM with WiDr and 13 nM with PC-3. The AUC(0-t) at 4 h in data set [1] was determined as 7.2 µM·h. Also, in [2], the concentration at 4 h amounted to 300 nM. Besides, the Cmax in data set [3] was 7000 nM.

As to `Cc1nc(NCCO)cc(Nc2ncc(C(=O)Nc3c(C)cccc3Cl)s2)n1`, the IC50 was under 4 nM in the data set with K562, 140 nM in the data set with MDA-MB-231, 210 nM with WiDr and 27 nM in the data set on PC-3. Moreover, the AUC(0-t) at 4 h in data set [1] was found to be 1.5 µM·h. This compound also returned a concentration at 4 h in data set [2] of 170 nM. The Cmax in [3] was found to be 800 nM.

On to `Cc1cccc(Cl)c1NC(=O)c1cnc(Nc2cccc(NCCCn3ccnc3)n2)s1`, for which the fraction unbound at 10 µM in data set [4] is 0.01. Besides, the IC50 in the data set on K562 was under 3 nM; in the data set with MDA-MB-231, under 3 nM; in the data set with WiDr it was 4.1 nM; in the data set with PC-3, 2.8 nM. The AUC(0-t) at 4 h in data set [1] amounted to 0.16 µM·h. The compound also showed a concentration at 4 h in [2] of 33 nM. For the same compound, the Cmax in [3] is 88 nM.

Regarding `Cc1nc(Nc2ncc(C(=O)Nc3c(C)cccc3Cl)s2)cc(N2CCN(CCO)CC2)n1.O` [DASATINIB], the PPB in the data set on Serum came to 91%. For the same compound, the IC50 was under 1 nM with K562, 12 nM in the data set on MDA-MB-231, 52 nM in the data set on WiDr and 9.4 nM with PC-3. The Cmax is 13200 nM in data set [5], 2700 nM in [3] and 500 nM in data set [13]. For the same compound, the F in the data set on Rattus norvegicus [6] is on record as 27%. Further, the MRT came out at 6.7 h in [7] and 4.1 h in data set [14]. For the same compound, in data set [1], the AUC(0-t) at 4 h was 4.8 µM·h. Besides, the AUC in data set [8] was found to be 13.9 µM·h; in data set [9] it was 3.8 µM·h. Also, in the data set filed under Mus musculus, the Activity result was “Non-toxic”. Besides, the concentration at 4 h in data set [2] came out at 700 nM. Further, the Tmax in data set [10] was determined as 2.2 h. Besides, the clearance in the data set with Rattus norvegicus [11] came out at 26.4 mL/min/kg. For the same compound, in data set [12], the Vd was determined as 6.3 L/kg.

By IC50 is commonly meant the concentration that gives 50% inhibition. A higher IC50 goes with weaker potency in that assay. A word on the AUC(0-t): it is exposure summed from dosing to a finite time, without extrapolation to infinity. Higher therefore signals more exposure. By Cmax is commonly meant the maximum level reached in the sampled fluid or tissue. For orientation: MRT means the average time that molecules of a dose stay in the body. Broadly, the AUC is the area under the concentration-time curve, a measure of exposure. The term Tmax denotes the time at which the peak concentration occurs. One may read the clearance as the rate of elimination divided by the concentration. A higher clearance goes with efficient removal.
